For 3 compounds, inhibition results are on record in PubChem BioAssay AID624400 (The Scripps Research Institute Molecular Screening Center, 2012).

The test system of the experiment is aryl hydrocarbon receptor (Cavia porcellus). The experiment is described as follows: competitors of radiolabeled TCDD at AHR – cell lysate, guinea pig liver cytosol, radiometric, set 2, counter-screen for AHR activator project, late-stage follow-up (AID 624400). The settings on record: [3H]TCDD binding, hydroxyapatite, at 10 µM, active compounds read high. The gist of the method: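 Also added: 2 nM [3H]TCDD; material: guinea pig hepatic cytosol with AHR; controls: TCDF (200 nM) for nonspecific binding; doses: single nominal dose of 10 µM, 2% DMSO; incubation: 1 h binding incubation at room temperature; repeats: triplicate measurements per compound; technique: scintillation counting of hydroxyapatite-bound [3H]TCDD after Tween 80 buffer washes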
Turning to `Cc1ccc(-c2cc(-c3cccc(F)c3)n[nH]2)c(O)c1`, the inhibition (usually the share of the control response that was lost under treatment) is 34.8%.
With `Cc1ccc(-c2cc(-c3ccc(Cl)cc3)n[nH]2)c(O)c1` the figure was 61.7%; with `Cc1ccc(-c2cc(-c3ccc(F)cc3)n[nH]2)c(O)c1`, 19.8%.
